In ChEMBL document CHEMBL1811845, “Modulation of GABAA-receptors by honokiol and derivatives: subtype selectivity and structure-activity relationship” (J Med Chem, 2011):

How the values were obtained:
[1] = target: T1, Gamma-aminobutyric acid receptor subunit alpha-2/beta-2 (Homo sapiens, UniProt P47869+P47870); assay: Modulation of GABA Aalpha2beta2 receptor expressed in Xenopus laevis oocytes assessed as potentiation of GABA-induced chloride current at holding potential -70 mV by two-microelectrode voltage clamp technique; assay type: cell-based, Oocyte
T1 sequence (P47870 whole entry): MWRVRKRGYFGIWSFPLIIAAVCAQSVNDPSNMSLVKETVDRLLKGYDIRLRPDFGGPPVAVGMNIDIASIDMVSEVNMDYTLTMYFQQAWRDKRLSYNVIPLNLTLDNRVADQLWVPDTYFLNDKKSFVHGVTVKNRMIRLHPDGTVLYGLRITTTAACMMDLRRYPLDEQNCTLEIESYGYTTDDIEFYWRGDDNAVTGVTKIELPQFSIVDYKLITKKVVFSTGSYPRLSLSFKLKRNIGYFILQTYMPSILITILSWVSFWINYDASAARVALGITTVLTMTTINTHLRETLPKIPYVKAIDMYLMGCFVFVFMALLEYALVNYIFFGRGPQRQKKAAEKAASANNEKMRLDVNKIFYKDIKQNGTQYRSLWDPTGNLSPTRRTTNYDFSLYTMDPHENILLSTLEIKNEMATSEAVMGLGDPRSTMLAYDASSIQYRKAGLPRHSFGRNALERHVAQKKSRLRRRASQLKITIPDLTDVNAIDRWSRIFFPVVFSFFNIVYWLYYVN
T1 sequence (P47869 whole entry): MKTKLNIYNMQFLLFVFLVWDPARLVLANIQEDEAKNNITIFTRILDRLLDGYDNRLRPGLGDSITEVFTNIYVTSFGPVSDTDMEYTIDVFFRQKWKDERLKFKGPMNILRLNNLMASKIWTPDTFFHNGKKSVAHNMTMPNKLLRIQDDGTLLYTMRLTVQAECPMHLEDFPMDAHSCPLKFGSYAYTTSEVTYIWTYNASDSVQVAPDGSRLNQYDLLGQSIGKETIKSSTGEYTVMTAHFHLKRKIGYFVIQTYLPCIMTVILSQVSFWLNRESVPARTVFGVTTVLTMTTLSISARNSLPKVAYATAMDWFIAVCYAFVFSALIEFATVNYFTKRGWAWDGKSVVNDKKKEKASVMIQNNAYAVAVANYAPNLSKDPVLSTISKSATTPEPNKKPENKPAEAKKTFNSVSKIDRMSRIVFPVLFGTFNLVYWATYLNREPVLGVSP
In short: (§1)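 Stage V–VI Xenopus oocytes, defolliculated with 2 mg/mL collagenase, injected with α(1, 2, 3 or 5) and β2 cRNAs mixed 1:1, then kept at 18 °C in ND96 (pH 7.4). Enhancement = I(GABA+compound)/IGABA − 1. Curves were Hill-fitted for EC50. Bath DMSO was at most 0.3%, matched in controls.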

[2] = target: T2, Gamma-aminobutyric acid receptor subunit alpha-3/ beta-2 (Homo sapiens, UniProt P34903+P47870); assay: Modulation of GABA Aalpha3beta2 receptor expressed in Xenopus laevis oocytes assessed as potentiation of GABA-induced chloride current at holding potential -70 mV by two-microelectrode voltage clamp technique; assay type: cell-based, Oocyte; in short: as §1
T2 sequence (P47870 whole entry): T1 sequence (P47870 whole entry)
T2 sequence (P34903 whole entry): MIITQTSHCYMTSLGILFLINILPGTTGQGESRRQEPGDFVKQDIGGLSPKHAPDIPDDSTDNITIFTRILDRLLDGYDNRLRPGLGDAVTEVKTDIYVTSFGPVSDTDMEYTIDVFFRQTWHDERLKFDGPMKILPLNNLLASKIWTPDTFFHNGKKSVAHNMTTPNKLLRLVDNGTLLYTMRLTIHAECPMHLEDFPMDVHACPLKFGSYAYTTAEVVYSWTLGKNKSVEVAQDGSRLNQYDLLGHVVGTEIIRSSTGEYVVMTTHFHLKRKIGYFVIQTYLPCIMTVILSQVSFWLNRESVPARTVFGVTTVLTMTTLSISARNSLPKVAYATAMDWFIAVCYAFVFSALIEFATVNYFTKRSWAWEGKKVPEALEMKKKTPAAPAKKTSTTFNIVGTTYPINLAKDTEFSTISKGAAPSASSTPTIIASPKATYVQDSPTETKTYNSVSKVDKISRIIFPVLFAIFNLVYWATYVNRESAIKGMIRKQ

[3] = Octanol-water partition coefficient, log P of the compound; assay type: physicochemical; details: read-out: logP
[4] = target: Gamma-aminobutyric acid receptor subunit alpha-2/beta-2 (Homo sapiens) (UniProt P47870+P47869); assay: Modulation of GABA Aalpha2beta2 receptor expressed in Xenopus laevis oocytes assessed as potentiation of GABA-induced chloride current at holding potential -70 mV by two-microelectrode voltage clamp technique relative to GABA; assay type: cell-based; details: Oocyte
In short: (§2)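 Oocytes were injected with α1, α2, α3 or α5 plus β2 cRNA at a 1:1 ratio and stored at 18 °C in ND96, pH 7.4. Enhancement was (I(GABA+compound)/IGABA)−1, and concentration-response data were Hill-fitted for EC50 and nH. Matched DMSO was ≤0.3%.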

[5] = target: Gamma-aminobutyric acid receptor subunit alpha-3/ beta-2 (Homo sapiens) (UniProt P47870+P34903); assay: Modulation of GABA Aalpha3beta2 receptor expressed in Xenopus laevis oocytes assessed as potentiation of GABA-induced chloride current at holding potential -70 mV by two-microelectrode voltage clamp technique relative to GABA; assay type: cell-based; details: Oocyte; in short: as §2
[6] = target: T3, GABA-A receptor; GABA-A site (alpha1/beta2 interface) (Homo sapiens) (UniProt P14867+P47870); assay: Modulation of GABA Aalpha1beta2 receptor expressed in Xenopus laevis oocytes assessed as potentiation of GABA-induced chloride current at holding potential -70 mV at 30 uM by two-microelectrode voltage clamp technique relative to GABA; assay type: cell-based; details: Oocyte
In short: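 Single-concentration screen at 30 μM on α1β2 receptors (cRNA 1:1) in Xenopus oocytes. Enhancement was (I(GABA+compound)/IGABA)−1. DMSO was matched in control and test solutions, maximum 0.3% in the bath.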

[7] = target: T4, GABA-A receptor; GABA-A site (alpha1/beta2 interface) (Homo sapiens, UniProt P14867+P47870); assay: Modulation of GABA Aalpha1beta2 receptor expressed in Xenopus laevis oocytes assessed as potentiation of GABA-induced chloride current at holding potential -70 mV by two-microelectrode voltage clamp technique; assay type: cell-based, Oocyte; in short: as §1
T4 sequence (P14867 whole entry): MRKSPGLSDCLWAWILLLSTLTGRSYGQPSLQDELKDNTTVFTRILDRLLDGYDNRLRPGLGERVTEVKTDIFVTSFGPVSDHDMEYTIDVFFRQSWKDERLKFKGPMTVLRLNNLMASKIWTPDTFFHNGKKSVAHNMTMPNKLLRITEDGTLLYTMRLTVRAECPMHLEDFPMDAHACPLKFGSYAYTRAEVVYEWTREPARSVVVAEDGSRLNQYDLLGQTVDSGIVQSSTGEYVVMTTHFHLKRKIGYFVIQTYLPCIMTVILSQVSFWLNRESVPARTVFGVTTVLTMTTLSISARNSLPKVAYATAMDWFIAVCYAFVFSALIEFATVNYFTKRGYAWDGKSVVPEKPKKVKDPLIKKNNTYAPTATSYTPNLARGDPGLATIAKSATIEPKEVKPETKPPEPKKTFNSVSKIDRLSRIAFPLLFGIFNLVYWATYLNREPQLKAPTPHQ
T4 sequence (P47870 whole entry): T1 sequence (P47870 whole entry)

[8] = target: Gamma-aminobutyric acid receptor subunit alpha-5/beta-2 (Homo sapiens) (UniProt P47870+P31644); assay: Modulation of GABA Aalpha5beta2 receptor expressed in Xenopus laevis oocytes assessed as potentiation of GABA-induced chloride current at holding potential -70 mV by two-microelectrode voltage clamp technique relative to GABA; assay type: cell-based; details: Oocyte; in short: as §2
[9] = target: T5, Gamma-aminobutyric acid receptor subunit alpha-5/beta-2 (Homo sapiens, UniProt P31644+P47870); assay: Modulation of GABA Aalpha5beta2 receptor expressed in Xenopus laevis oocytes assessed as potentiation of GABA-induced chloride current at holding potential -70 mV by two-microelectrode voltage clamp technique; assay type: cell-based, Oocyte; in short: as §1
T5 sequence (P47870 whole entry): T1 sequence (P47870 whole entry)
T5 sequence (P31644 whole entry): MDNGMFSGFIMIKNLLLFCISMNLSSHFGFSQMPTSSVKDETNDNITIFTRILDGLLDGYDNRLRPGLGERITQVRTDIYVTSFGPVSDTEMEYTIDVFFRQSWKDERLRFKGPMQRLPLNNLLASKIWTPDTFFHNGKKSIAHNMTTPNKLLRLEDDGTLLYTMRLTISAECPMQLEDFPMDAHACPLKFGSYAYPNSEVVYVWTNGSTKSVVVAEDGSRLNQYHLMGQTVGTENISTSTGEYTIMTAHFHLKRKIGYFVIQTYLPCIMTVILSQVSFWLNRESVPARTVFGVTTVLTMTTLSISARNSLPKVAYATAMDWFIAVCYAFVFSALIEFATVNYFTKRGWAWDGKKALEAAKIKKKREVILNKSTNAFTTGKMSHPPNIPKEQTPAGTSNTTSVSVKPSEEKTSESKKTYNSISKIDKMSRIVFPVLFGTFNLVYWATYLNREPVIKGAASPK

[10] = target: T3, GABA-A receptor; GABA-A site (alpha1/beta2 interface) (Homo sapiens); assay: Modulation of GABA Aalpha1beta2 receptor expressed in Xenopus laevis oocytes assessed as potentiation of GABA-induced chloride current at holding potential -70 mV by two-microelectrode voltage clamp technique relative to GABA; assay type: cell-based; details: Oocyte; in short: as §2
Oocyte = assay: Modulation of GABA alpha1beta2gamma2s receptor expressed in Xenopus laevis oocytes assessed as potentiation of GABA-induced chloride current at holding potential -70 mV at 300 nM by two-microelectrode voltage clamp technique relative to GABA; assay type: cell-based
In short: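 Xenopus oocytes were injected with α1, β2 and γ2s cRNAs mixed 1:1:10 and stored at +18 °C in ND96 at pH 7.4. Chloride current was recorded by two-electrode voltage clamp at -70 mV and ambient temperature. Compound was co-applied with GABA at 3–7% of maximal current, set for each oocyte. Enhancement was calculated as (I(GABA+compound)/IGABA) − 1 with matched DMSO.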

Structure (SMILES)	EC50 [1] [µM]	EC50 [2] [µM]	logP [3]	Smax [4] [%]	Smax [5] [%]	Activity [6] [%]	EC50 [7] [µM]	Smax [8] [%]	EC50 [9] [µM]	Smax [10] [%]	Activity (Oocyte) [%]
CCCc1cc(N)c(O)c(-c2ccc(OC)c(CCC)c2)c1	3.2	8.4	5.38	2980	2380	2020	9.2	1870	5.3	2260	–
C=CCc1cc(NC(C)=O)c(O)c(-c2ccc(OC)c(CC=C)c2)c1	7.9	9	4.75	5200	3670	2630	3.8	1010	2.3	2600	–
CN1C(=O)CN=C(c2ccccc2)c2cc(Cl)ccc21	–	–	–	–	–	–	–	–	–	–	104
